Results as given in the array DNA melting data of Ke et al. (doi:10.1101/2024.01.08.574731).

Tests used:
[1] = folding enthalpy; higher = less favourable; fluorescence melt of hairpins on a sequencing array, two-state fit; conditions: sodium 0.088 M
Procedure, shortened: (§1)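 Hairpins were imaged by Cy3 fluorescence on a sequenced MiSeq flow cell with annealed Cy3 and quencher oligos, in 50 mM Na-HEPES pH 8.0, 25 mM NaCl, in 2.5 °C steps up to 60 °C. Bootstrapped two-state fits of normalised signals gave melting temperature and folding enthalpy. Four replicates were combined by inverse variance, and fitted temperatures were raised by 9.35 °C to match UV melts.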

[2] = melting temperature; fluorescence melt of hairpins on a sequencing array, two-state fit, raised by 9.35 °C to match UV melts; conditions: sodium 0.088 M
Procedure, shortened: as §1

Row | Sequence | folding enthalpy [1] | Tm [2]
1 | GCACTGGGAAACCGGTGC ((((.((....)).)))) | -44.1 kcal/mol | 59.6 °C
2 | GTGTCACGAAAGTGTCAC (((.(((....))).))) | -40.4 kcal/mol | 53.5 °C
3 | GCCATCGAAAGATCCGGC ((((((....)))..))) | -19.6 kcal/mol | 33.2 °C
4 | GCGCACGGAAACGCGCAC (.((.((....)).)).) | -13.7 kcal/mol | 52.4 °C
5 | GCAATGCGAAAGCGGTGC (((..((....))..))) | -21.7 kcal/mol | 56.6 °C
6 | GACGGTGAAAACCGTC ((((((....)))))) | -32.1 kcal/mol | 68.5 °C
7 | GTGCTGCGAAAGCACCAC (((.(((....))).))) | -15 kcal/mol | 52.6 °C
8 | GCCGCGCGAAAGCAGGGC (((..((....))..))) | -23.1 kcal/mol | 61.5 °C
9 | GGTTGCGAAAGCAGGACC ((((((....)))..))) | -19.2 kcal/mol | 37.8 °C
10 | GATCAACCTATTGATC ((((((....)))))) | -29 kcal/mol | 41.5 °C
11 | GGAGGGCGAAAGCCGTCC (((.(((....))).))) | -21 kcal/mol | 67 °C
12 | CGATAGAAATATCG (((((....))))) | -19.8 kcal/mol | 39.1 °C
13 | GATCGACGCCTCGATC ((((((....)))))) | -43.6 kcal/mol | 51.6 °C
14 | GTATGCGAAAGCACCTAC ((((((....)))..))) | -5.96 kcal/mol | 22.1 °C
15 | GCACAAGGAAACTTGTGC (((((((....))))))) | -33.7 kcal/mol | 67.4 °C
16 | GATCAGCATGCTGATC ((((((....)))))) | -47.5 kcal/mol | 60.8 °C
17 | GATCGTTATACGATC ((((((...)))))) | -36.4 kcal/mol | 57.9 °C
18 | GATAGGGGAAACCCTATC (((((((....))))))) | -42 kcal/mol | 54.9 °C
19 | GCGTATGGAAACACACGC ((((.((....)).)))) | -29 kcal/mol | 46.3 °C

Row | Sequence | folding enthalpy [1] | Tm [2]
20 | GATCAACGGATTGATC ((((((....)))))) | -28 kcal/mol | 39.5 °C
21 | GGTAAGCGAAAGCTACC (((.(((....)))))) | -26.7 kcal/mol | 55 °C
22 | GGTGCCTCGAAAGAGACC (((..(((....)))))) | -15 kcal/mol | 30.8 °C
23 | TTGATGAAAATCAA (((((....))))) | -13.4 kcal/mol | 32.8 °C
24 | GGATTCGAAAGAAGATCC ((((((....)))..))) | -12.2 kcal/mol | 28.1 °C
25 | GATAGGCGAAAGCCATC (((.(((....)))))) | -12.6 kcal/mol | 40.3 °C
26 | GGGTGTGGAAACGTACCC ((((..(....)..)))) | -28.7 kcal/mol | 45.5 °C
27 | GATCGGATGACCGATC ((((((....)))))) | -29.8 kcal/mol | 55.8 °C
28 | GCTCGGCGAAAGCGGTGC ((.(.((....)).).)) | -13 kcal/mol | 57.6 °C
29 | GCTGATGGAAACATCAAC (.(((((....))))).) | -21 kcal/mol | 36 °C
30 | GTGATGGGAAACCATTGC (..((((....))))..) | -23.6 kcal/mol | 33.7 °C
31 | GATCAAGTGTTGATC ((((((...)))))) | -32 kcal/mol | 40.9 °C
32 | GTAATCGAAAGATTCTAC ((((((....)))..))) | -18.5 kcal/mol | 28.8 °C
33 | GATCCGTAGACGGATC ((((((....)))))) | -42.9 kcal/mol | 58.2 °C
34 | GTTTACCGAAAGGTCAAC (((.(((....))).))) | -24.8 kcal/mol | 39.1 °C
35 | GCCATCCGAAAGGAAGGC (((.(((....))).))) | -31.3 kcal/mol | 57.9 °C
36 | GGCAACGAAAGTTAAGCC ((((((....)))..))) | -24 kcal/mol | 45.7 °C
37 | CATGAGAAATCATG (((((....))))) | -13.9 kcal/mol | 43.9 °C
38 | GCAAGAGGAAACTTTTGC ((((.((....)).)))) | -26 kcal/mol | 39 °C
